Data as given in ChEMBL document CHEMBL1138243, “Design of mechanism-based inhibitors of transthyretin amyloidosis: studies with biphenyl ethers and new structural templates” (J Med Chem, 2007).
Several values for one entry are separate records, joined by “and”; a condition that tells them apart may be missing. Equal values may be shown once.

What was measured:
[1] = biological target: T1, Transthyretin (Homo sapiens, UniProt P02766); test: Inhibition of transthyretin fibril formation at pH 4.4 at 100 uM; type: functional
How it was run: (§1)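 Library screen of acid-mediated TTR fibril formation at pH 4.4 with inhibitor at 100 µM. TTR was at 7.2 µM.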

[2] = biological target: T1, Transthyretin; test: Inhibition of transthyretin amyloidosis assessed as fibril formation pH 4.4 at 100 uM; type: functional; how it was run: as §1

inhibition [1]	percent fibril formation relative to control [2] [%]	Structure (SMILES)
0%	114	Cc1nnc2c(Oc3ccc(Cl)cc3)nc3cc(Cl)ccc3n12
0%	113	Cc1ccc2nc(-c3ccc(Cl)s3)c(Nc3ccc(Cl)cc3)n2c1
0%	128	CCCCC1NC(C(=O)O)CS1 (stereo unspecified)
0%	117	O=c1c2sccc2n(Cc2ccc(F)cc2Cl)c(=O)n1-c1cc(F)ccc1F
0%	116	COc1cc(C2NC(C(=O)O)CS2)ccc1O (stereo unspecified)
27.2%	72.8	O=C(NC(c1cccc([N+](=O)[O-])c1)c1cc(Cl)c2cccnc2c1O)c1cccnc1 (stereo unspecified)
0%	164	CCOC(=O)c1sc(=S)n(-c2ccc(Br)cc2)c1N
0%	125	Cc1ccc(/C=c2/sc3nc4ccccc4n3c2=O)cc1
0%	119	O=C(O)C1CSC(c2ccc([N+](=O)[O-])cc2)N1 (stereo unspecified)
85.7%	14.3	Cc1ccc(C2NC(C(=O)O)CS2)cc1 (stereo unspecified)
0%	135	Oc1ccc(-c2nc3ncccn3c2Nc2ccc(Cl)cc2)cc1
0%	306	Cc1ccccc1Nc1c(-c2ccc(Cl)s2)nc2ccc(Cl)cn12
3.18% and 0%	–	Cc1cc(C(=O)Nc2cc(Cl)ccc2O)no1
0%	108	CCc1ccccc1NC(=S)N(CCN(C)C)Cc1cccs1
0%	106	O=C1CCCC2=C1C(c1cccc(O)c1)NC(=S)N2 (stereo unspecified)
0%	286	O=C1NC(=S)S/C1=C\c1ccc(-c2cc(Cl)ccc2Cl)o1
0%	202	CSC1=NSC2=NC(=O)/C(=C\c3ccc[nH]3)C(=N)N12
63.3%	36.7	O=C(NC(c1ccco1)c1cc(Cl)c2cccnc2c1O)c1cccnc1 (stereo unspecified)
0%	309	O=C1/C(=C\c2cccc(O)c2)SC(=S)N1c1ccc(F)cc1
13.3%	86.7	FC(F)(F)c1cccc(NC(=S)N(CCCN2CCCCC2)Cc2cccs2)c1
41.9%	58.1	CCOC(=O)c1c(N)sc(C(=O)NC2CCCCC2)c1C

inhibition [1]	percent fibril formation relative to control [2] [%]	Structure (SMILES)
0%	107	O=C1/C(=C\c2ccc(-c3ccc(Cl)cc3)o2)SC(=S)N1c1cccc(Cl)c1
0%	146	CCOC(=O)c1sc(=S)n(-c2cccc3ccccc23)c1N
0%	112	Nc1cc(O)nc(SCC(=O)N2CCOCC2)n1
0%	177	CCN1C(=O)/C(=C/c2ccc(N(CC)CC)cc2O)SC1=S
12.2%	87.8	CCOC(=O)c1c(N)sc(C(=O)Nc2cc(C)cc(C)c2)c1C
0%	162	Cc1ccn2c(Nc3ccc(F)cc3)c(-c3ccccn3)nc2c1
37.8%	62.2	O=C(O)c1ccc(Cl)c(N2C(=O)C3C4CCC(C4)C3C2=O)c1 (stereo in doubt; 33)
0%	131	NN1C(=O)/C(=C\c2ccc(Cl)cc2)NC1=S
0%	105	Cc1nc2c(ccc3ccccc32)c(O)c1CN(C)Cc1ccccc1
1.4%	98.6	COc1ccc(NC(=S)N(CCCN2CCOCC2)Cc2cccnc2)cc1
0.7%	99.3	Fc1ccccc1NC(=S)N(CCCN1CCOCC1)Cc1cccnc1
0%	340	O=C1/C(=C\c2ccco2)SC(=S)N1c1cccc(F)c1
39.3%	60.7	O=C(NCc1ccco1)c1cc(Sc2cccc(Cl)c2)nc2ccccc12
0%	368	Cc1ccc2nc(NC(=O)c3ccccc3O)sc2c1
0%	120	O=C(O)C1CSC(c2ccc(O)cc2)N1 (stereo unspecified)
0%	102	COc1ccc(NC(=S)N(CCCN2CCOCC2)Cc2cccs2)cc1
0%	129	COc1ccc(C2NC(C(=O)O)CS2)cc1OC (stereo unspecified)
0%	107	CCN(CC)CCCN(Cc1ccco1)C(=S)Nc1ccc(OC)cc1
9.71%	10.4	CCc1ccc(Oc2cc(F)nc(N)n2)cc1
0%	281	COc1ccc(/C=C2\SC(=S)N(c3ccc(O)cc3)C2=O)cc1
77.7%	22.3	O=C(O)C1CSC(c2ccc(Cl)cc2Cl)N1 (stereo unspecified)

inhibition [1]	percent fibril formation relative to control [2] [%]	Structure (SMILES)
0%	104	O=C(Nc1c2c(nn1-c1ccc(F)cc1)C[S+]([O-])C2)c1ccccc1F (stereo unspecified)
65.3%	34.7	COc1cccc(C(=O)NC(c2ccccc2)c2cc(Cl)c3cccnc3c2O)c1 (stereo unspecified)
0%	130	Cc1ccn2c(Nc3ccccc3C)c(-c3ccc(O)cc3)nc2c1
32.9%	67.1	CSC1=NSC2=NC(=O)/C(=C\c3ccc(Cl)cc3)C(=N)N12
50%	50	Cn1ncc(/N=C/c2ccccc2O)c1C(=O)N1CCOCC1
91.7%	-86.7	Cc1nc2c(C(=O)NCCC(C)C)cnn2c(O)c1Cc1ccccc1F
80.8%	19.2	Oc1ccc(-c2n[nH]c(=S)o2)cc1
22.3%	77.8	Cc1ccsc1/C=c1\sc2nc(-c3cccs3)nn2c1=O
0%	138	Clc1ccc2nc(-c3ccc(Cl)s3)c(NC3CCCCC3)n2c1
0%	156	O=C(c1cc(-c2ccc(Cl)s2)nc2ccccc12)N1CCOCC1
0%	230	COc1cc(/C=C2\SC(=S)N(c3ccc(O)cc3)C2=O)ccc1O
95.4%	4.6	CC(C)C(=O)NC(c1ccccc1)c1ccc2cccnc2c1O (stereo unspecified)
58.2%	41.8	O=C(NC1CC1)c1cc(Sc2cccc(Cl)c2)nc2ccccc12
27.3%	72.7	CSC1=NSC2=NC(=O)/C(=C\c3ccc(O)cc3)C(=N)N12
91.8%	8.2	O=[N+]([O-])c1ccc(Cl)cc1Sc1nc2ccccc2s1
47.6%	52.4	Nc1nc(Cl)cc(Oc2ccccc2F)n1
0%	–	CCOc1cccc2c1OC(c1cccc(Cl)c1)N1N=C(c3cccs3)CC21 (stereo unspecified)
0%	122	O=C(CSc1nccn1-c1cccc(Cl)c1)Nc1cccc2ccccc12
67.9%	32.1	O=C(O)CCc1nc(-c2cccs2)no1
0%	–	O=C(c1cnc(Nc2ccc(F)cc2)c2ccccc12)n1ccnc1
30.4%	69.6	Cc1nc2c(ccc3ccccc32)c(O)c1CN1CCOCC1

inhibition [1]	percent fibril formation relative to control [2] [%]	Structure (SMILES)
4.06%	96	Oc1ccc(Nc2nc(-c3ccc(Cl)cc3)nc3ccccc23)cc1
60.8%	39.2	NC(=O)CSc1ncc(-c2ccc(Cl)cc2)[nH]1
16%	84	Nc1nc(F)cc(Oc2ccc(F)cc2)n1
0%	138	O=C1OC(c2ccc(Cl)cc2Cl)=N/C1=C/c1ccc(Cl)c(Cl)c1
0%	126	O=C(O)CCCCCN1C(=O)/C(=C/c2c[nH]c3ccccc23)SC1=S
0%	104	COc1ccccc1NC(=S)N(CCCN1CCCCCC1)Cc1cccs1
33.1%	66.9	Cc1nc2c(ccc3ccccc32)c(O)c1CN1CCCC1
79.7%	20.3	O=C(O)C1CSC(c2c(F)cccc2Cl)N1 (stereo unspecified)
18.2%	81.8	Cc1nc2ccc(Cl)cc2c(O)c1CN1CCCC1
45.6%	54.4	Nc1nc(F)cc(Oc2ccccc2F)n1
24.3%	75.7	CCCCN(CC)Cc1c(C)nc2c(ccc3ccccc32)c1O
100%	0	Clc1ccccc1C1CC(c2cccs2)Nc2nnnn21 (stereo unspecified)
10.4%	89.5	O=C(Nc1c2c(nn1-c1cccc(Cl)c1)C[S+]([O-])C2)c1ccccc1F (stereo unspecified)
58.1%	41.9	CCC(=O)NC(c1ccc2c(c1)OCO2)c1cc(Cl)c2cccnc2c1O (stereo unspecified)
0%	102	O=C(O)C1CSC(c2ccc(Cl)c(Cl)c2)N1 (stereo unspecified)
0%	104	O=C(O)c1ccc(Cl)c(N2C(=O)C3C4CCC(C4)C3C2=O)c1 (stereo in doubt; 34)
31.1%	68.9	Cc1ccc2nc(Nc3nc(O)c4ccccc4n3)nc(C)c2c1
0%	142	O=C(O)C1CSC(c2ccc(Cl)cc2)N1 (stereo unspecified)

Structure (SMILES)	inhibition [1]	percent fibril formation relative to control [2] [%]
O=C(O)C1CSC(c2cccnc2)N1 (stereo unspecified)	0%	144
